Data as given in ChEMBL document CHEMBL4330069, “Boosting the efficacy of anti-MRSA β-lactam antibiotics via an easily accessible, non-cytotoxic and orally bioavailable FtsZ inhibitor” (Eur J Med Chem, 2019).
≈ marks a conversion by molar mass, not a printed value. Calls of active or inactive are those of the source.

What was measured:
[1] = tested on: Staphylococcus aureus; test: Antibacterial activity against multidrug-resistant Staphylococcus aureus isolate 1402 by broth microdilution assay; assay type: functional
Procedure, shortened: (§1)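 Broth microdilution MIC per CLSI guidelines against clinical MRSA isolates, for β-lactams and test compound alone and in combination. Compounds were dissolved in DMSO. Growth was read by eye, in duplicate. FIC index = FIC(compound) + FIC(drug); synergy defined as FIC index ≤0.5.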

[2] = tested on: Staphylococcus aureus; test: Antibacterial activity against multidrug-resistant Staphylococcus aureus isolate 1717 by broth microdilution assay; assay type: functional; procedure, shortened: as §1
[3] = tested on: Staphylococcus aureus; test: Antibacterial activity against multidrug-resistant Staphylococcus aureus isolate 85 by broth microdilution assay; assay type: functional; procedure, shortened: as §1
[4] = tested on: Staphylococcus aureus; test: Antibacterial activity against multidrug-resistant Staphylococcus aureus isolate 2901 by broth microdilution assay; assay type: functional; procedure, shortened: as §1
[5] = tested on: Staphylococcus aureus; test: Antibacterial activity against multidrug-resistant Staphylococcus aureus isolate 2919 by broth microdilution assay; assay type: functional; procedure, shortened: as §1
[6] = tested on: Staphylococcus aureus; test: Antibacterial activity against multidrug-resistant Staphylococcus aureus isolate 254 by broth microdilution assay; assay type: functional; procedure, shortened: as §1
[7] = tested on: Staphylococcus aureus; test: Antibacterial activity against multidrug-resistant Staphylococcus aureus isolate 1449 by broth microdilution assay; assay type: functional; procedure, shortened: as §1
[8] = tested on: Staphylococcus aureus; test: Antibacterial activity against multidrug-resistant Staphylococcus aureus isolate 2895 by broth microdilution assay; assay type: functional; procedure, shortened: as §1
[9] = tested on: Staphylococcus aureus; test: Antibacterial activity against multidrug-resistant Staphylococcus aureus isolate 1344 by broth microdilution assay; assay type: functional; procedure, shortened: as §1
[10] = tested on: Staphylococcus aureus; test: Antibacterial activity against multidrug-resistant Staphylococcus aureus isolate 3589 by broth microdilution assay; assay type: functional; procedure, shortened: as §1
[11] = tested on: Staphylococcus aureus; test: Antibacterial activity against multidrug-resistant Staphylococcus aureus isolate 2973 by broth microdilution assay; assay type: functional; procedure, shortened: as §1
[12] = tested on: Staphylococcus aureus; test: Antibacterial activity against multidrug-resistant Staphylococcus aureus isolate 2490 by broth microdilution assay; assay type: functional; procedure, shortened: as §1
[13] = tested on: Staphylococcus aureus; test: Antibacterial activity against multidrug-resistant Staphylococcus aureus isolate 3411 by broth microdilution assay; assay type: functional; procedure, shortened: as §1
[14] = tested on: Staphylococcus aureus; test: Antibacterial activity against multidrug-resistant Staphylococcus aureus ATCC 43300 infected in BALB/C mouse assessed as mouse survival at 25 mg/kg, ip bid measured on day 4 post infection (reference value: 50%); assay type: functional
[15] = tested on: Staphylococcus aureus; test: Antibacterial activity against multidrug-resistant Staphylococcus aureus ATCC 43300 infected in BALB/C mouse assessed as mouse survival at 50 mg/kg, ip bid measured after 5 days; assay type: functional, organism-based
[16] = tested on: Staphylococcus aureus; test: Antibacterial activity against multidrug-resistant Staphylococcus aureus isolate 417 by broth microdilution assay; assay type: functional; procedure, shortened: as §1
[17] = tested on: Staphylococcus aureus; test: Antibacterial activity against multidrug-resistant Staphylococcus aureus isolate 200 by broth microdilution assay; assay type: functional; procedure, shortened: as §1
[18] = tested on: Staphylococcus aureus; test: Antibacterial activity against multidrug-resistant Staphylococcus aureus isolate 3580 by broth microdilution assay; assay type: functional; procedure, shortened: as §1
[19] = tested on: Staphylococcus aureus; test: Antibacterial activity against multidrug-resistant Staphylococcus aureus isolate 3332 by broth microdilution assay; assay type: functional; procedure, shortened: as §1
[20] = tested on: Staphylococcus aureus; test: Antibacterial activity against multidrug-resistant Staphylococcus aureus isolate 757 by broth microdilution assay; assay type: functional; procedure, shortened: as §1
[21] = tested on: Staphylococcus aureus; test: Antibacterial activity against multidrug-resistant Staphylococcus aureus isolate 358 by broth microdilution assay; assay type: functional; procedure, shortened: as §1
[22] = tested on: Staphylococcus aureus; test: Antibacterial activity against multidrug-resistant Staphylococcus aureus isolate 231 by broth microdilution assay; assay type: functional; procedure, shortened: as §1
[23] = tested on: Staphylococcus aureus; test: Antibacterial activity against multidrug-resistant Staphylococcus aureus isolate 2516 by broth microdilution assay; assay type: functional; procedure, shortened: as §1
[24] = tested on: Staphylococcus aureus; test: Antibacterial activity against multidrug-resistant Staphylococcus aureus isolate 2224 by broth microdilution assay; assay type: functional; procedure, shortened: as §1
[25] = tested on: Staphylococcus aureus; test: Antibacterial activity against multidrug-resistant Staphylococcus aureus isolate 774 by broth microdilution assay; assay type: functional; procedure, shortened: as §1
[26] = tested on: Staphylococcus aureus; test: Antibacterial activity against multidrug-resistant Staphylococcus aureus isolate 256 by broth microdilution assay; assay type: functional; procedure, shortened: as §1
[27] = tested on: Staphylococcus aureus; test: Antibacterial activity against multidrug-resistant Staphylococcus aureus isolate 3267 by broth microdilution assay; assay type: functional; procedure, shortened: as §1
[28] = tested on: Staphylococcus aureus; test: Antibacterial activity against multidrug-resistant Staphylococcus aureus isolate 1136 by broth microdilution assay; assay type: functional; procedure, shortened: as §1
[29] = tested on: Staphylococcus aureus; test: Antibacterial activity against multidrug-resistant Staphylococcus aureus isolate 2728 by broth microdilution assay; assay type: functional; procedure, shortened: as §1
[30] = tested on: Staphylococcus aureus; test: Antibacterial activity against multidrug-resistant Staphylococcus aureus isolate 1749 by broth microdilution assay; assay type: functional; procedure, shortened: as §1
[31] = Selective index, ratio of IC50 for mouse L929 cells to MIC for Staphylococcus aureus ATCC 29213
Procedure, shortened: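 Selectivity index calculated as L929 IC50 (μM) divided by S. aureus MIC (μM).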

[32] = biological target: T1, Cell division protein FtsZ (Staphylococcus aureus) (UniProt P0A031); test: Inhibition of Staphylococcus aureus N-terminal 6His-tagged FtsZ GTPase expressed in Escherichia coli BL21 (DE3) at 50 uM relative to control
T1 sequence (whole entry): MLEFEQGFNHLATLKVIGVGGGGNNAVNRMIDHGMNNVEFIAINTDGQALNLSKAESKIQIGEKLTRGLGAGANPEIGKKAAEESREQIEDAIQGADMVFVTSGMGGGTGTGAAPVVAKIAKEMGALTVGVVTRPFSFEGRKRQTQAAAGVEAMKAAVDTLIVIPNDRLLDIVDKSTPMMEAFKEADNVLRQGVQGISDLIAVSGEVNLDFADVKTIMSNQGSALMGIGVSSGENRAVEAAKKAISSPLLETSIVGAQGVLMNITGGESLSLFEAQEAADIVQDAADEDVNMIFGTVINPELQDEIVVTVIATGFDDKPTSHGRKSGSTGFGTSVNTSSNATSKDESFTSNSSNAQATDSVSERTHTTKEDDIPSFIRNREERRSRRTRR

[33] = tested on: Staphylococcus aureus; test: Synergistic antibacterial activity against Staphylococcus aureus ATCC BAA-41 at 1 to 16 times MIC in presence of methicillin after 21 hrs by time kill assay; assay type: functional, organism-based
Procedure, shortened: (§2)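 Colony of strain grown 16 h in CA-MH broth at 37 °C with shaking, diluted 100-fold and grown to mid-log (OD595 0.8), then set at 5×10^5 CFU/mL. […] Sampled at 0, 2.5, 5, 7.5, 21, 24 h, diluted and plated on drug-free CA-MH agar, 24 h at 37 °C; triplicates.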

[34] = tested on: Staphylococcus aureus; test: Antibacterial activity against Staphylococcus aureus ATCC BAA-41 at […] after 24 hrs by time kill assay; assay type: functional, organism-based
Procedure, shortened: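 Time-kill assay. S. aureus BAA-41 was grown in CA-MH broth to mid-log phase (OD595 0.8), then diluted to 5×10^5 CFU/mL. […] Samples were taken at 0–24 h and plated on drug-free CA-MH agar for 24 h. Triplicates.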

[35] = biological target: T1, Cell division protein FtsZ (Staphylococcus aureus); test: Inhibition of Staphylococcus aureus N-terminal 6His-tagged FtsZ GTPase expressed in Escherichia coli BL21 (DE3) at 30 uM relative to control
[36] = tested on: Staphylococcus aureus; test: Synergistic bactericidal activity against Staphylococcus aureus ATCC BAA-41 at 1 to 16 times MIC in presence of methicillin up to 24 hrs by time kill assay; assay type: functional, organism-based; procedure, shortened: as §2
[37] = tested on: Staphylococcus aureus; test: Antibacterial activity against Staphylococcus aureus ATCC 29213 by broth microdilution assay; assay type: functional
Procedure, shortened: (§3)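 Broth microdilution per CLSI guidelines; compounds dissolved in DMSO; single agents tested; growth inhibition read by eye; run in duplicate (table footnote states at least triplicates).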

[38] = biological target: T1, Cell division protein FtsZ (Staphylococcus aureus); test: Inhibition of Staphylococcus aureus N-terminal 6His-tagged FtsZ polymerization expressed in Escherichia coli BL21 (DE3) at 100 uM relative to control
Procedure, shortened: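 Purified S. aureus FtsZ polymerization with GTP, followed as light scattering (absorbance 600 nm) over time. Compound was tested at 12.5–100 µM against a 1% DMSO vehicle, and inhibition was read at 500 s. Triplicate.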

[39] = tested on: L929; test: Cytotoxicity against mouse L929 cells by MTS assay; assay type: cell-based
Procedure, shortened: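 MTS assay on L929 mouse fibroblasts; IC50 reported as the average of three independent measurements.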

[40] = tested on: Staphylococcus aureus; test: Bactericidal activity against Staphylococcus aureus ATCC BAA-41 assessed as log reduction in bacterial growth at 2 to 4 times MIC up to 7 hrs by time kill assay; assay type: functional
Procedure, shortened: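 Mid-log S. aureus BAA-41 culture (OD595 0.8) diluted to 5×10^5 CFU/mL in CA-MH broth. […] Incubated at 37 °C with shaking at 250 rpm, sampled at 0, 2.5, 5, 7.5, 21 and 24 h, and plated on drug-free CA-MH agar for 24 h at 37 °C to count viable cells; triplicates.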

[41] = tested on: Escherichia coli; test: Antibacterial activity against Escherichia coli ATCC 25922 by broth microdilution assay; assay type: functional; procedure, shortened: as §3
[42] = biological target: T1, Cell division protein FtsZ (Staphylococcus aureus); test: Inhibition of Staphylococcus aureus N-terminal 6His-tagged FtsZ GTPase expressed in Escherichia coli BL21 (DE3) at 100 uM relative to control

CO/N=C(\C(=O)N[C@@H]1C(=O)N2C(C(=O)O)=C(COC(N)=O)CS[C@H]12)c1ccco1 [CEFUROXIME]
MIC [1]: 16 µg/mL (≈ 37.7 µM) | MIC [2]: 16 µg/mL (≈ 37.7 µM) | MIC [3]: 8 µg/mL (≈ 18.9 µM) | MIC [4]: 16 µg/mL (≈ 37.7 µM) | MIC [5]: 16 µg/mL (≈ 37.7 µM) | MIC [6]: 1020 µg/mL (≈ 2410 µM) | MIC [7]: 2 µg/mL (≈ 4.71 µM) | MIC [8]: 64 µg/mL (≈ 151 µM) | MIC [9]: 256 µg/mL (≈ 603 µM) | MIC [10]: 512 µg/mL (≈ 1210 µM) | MIC [11]: 8 µg/mL (≈ 18.9 µM) | MIC [12]: 32 µg/mL (≈ 75.4 µM) | MIC [13]: 1020 µg/mL (≈ 2410 µM) | Activity [14]: 70% | Activity [15]: inactive | MIC [16]: 1020 µg/mL (≈ 2410 µM) | MIC [17]: 2 µg/mL (≈ 4.71 µM) | MIC [18]: 1020 µg/mL (≈ 2410 µM) | MIC [19]: 512 µg/mL (≈ 1210 µM) | MIC [20]: 32 µg/mL (≈ 75.4 µM) | MIC [21]: 2 µg/mL (≈ 4.71 µM) | MIC [22]: 1020 µg/mL (≈ 2410 µM) | MIC [23]: 512 µg/mL (≈ 1210 µM) | MIC [24]: 8 µg/mL (≈ 18.9 µM) | MIC [25]: 1020 µg/mL (≈ 2410 µM) | MIC [26]: 256 µg/mL (≈ 603 µM) | MIC [27]: 256 µg/mL (≈ 603 µM) | MIC [28]: 512 µg/mL (≈ 1210 µM) | MIC [29]: 16 µg/mL (≈ 37.7 µM) | MIC [30]: 16 µg/mL (≈ 37.7 µM)

NC(=O)c1c(F)ccc(OCc2nc3cc(Cl)cnc3s2)c1F
Selectivity Index [31]: >63 | inhibition [32]: -29% | Activity [33]: Active | Activity [34]: Active | inhibition [35]: -47% | Activity [36]: Active | MIC [37]: 1.6 µM (≈ 0.569 µg/mL) | inhibition [38]: Active | IC50 [39]: > 100 µM | log(activity) [40]: > 4 | MIC [41]: > 64 µg/mL | inhibition [42]: -15%
